Active and inactive are the calls of the source. The calls are words filed in the database; no cut-off is given here.
Columns and labels:
[1] = Reduction of IL6 expression mouse aP2-/-R macrophage cells (re-expression of aP2) relative to control; format: functional, cell-based
How it was run: (§1)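 Mouse aP2⁺/⁺ and aP2-reconstituted aP2⁻/⁻ macrophage lines were grown in RPMI with FBS or 5% LPDS, with inhibitor in DMSO or vehicle. Mcp-1, Il1β, Il6 and Tnf mRNA were measured by SYBR Green qRT-PCR (annealing at 58 °C, 50 cycles), normalized to 18s rRNA and then to untreated cells. Mean ± s.e.m.; at least triplicate.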

THP-1 [2] = test: Reduction of transformation of human THP1 cells to foam cells at 25 uM after 3 days relative to control; format: functional, cell-based
How it was run: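 PMA-differentiated THP-1 macrophages (100 nM, 24 h) were loaded with 50 μg ml⁻¹ acLDL for 24 h in 5% LPDS, then treated 3 days with 25 μM inhibitor or DMSO in 10% FBS. Cells were fixed in 10% formalin for 90 min and stained with Oil Red O for 3 h to view foam cells.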

Mus musculus [3] = test: Effect on adiponectin level in 5-week old apoE-/- C57BL/6J mouse fed on western diet and 15 mg/kg/day, po drug simultaneously in 5-11 week early intervention study; format: functional
How it was run: (§2)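 Male Apoe−/− mice on western diet (21% fat, 0.21% cholesterol) from 4–5 weeks of age. Oral gavage for 6 weeks from age 5 or 12 weeks; vehicle 10% 1-methyl-2-pyrrolidone, 5% cremophor EL with ethanol in water. Blood taken after 6 h fast before and after treatment. Glucose by meter; insulin by ELISA; lipids and glycerol colorimetric.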

Mus musculus [4] = test: Increase in insulin sensitivity in ob/ob mouse at 40 mg/kg/day, po after 5 weeks by insulin tolerance test; format: functional, organism-based
How it was run: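 Male ob/ob mice, from 8 weeks of age, got 40 mg kg⁻¹ d⁻¹ of the inhibitor or vehicle by oral gavage for 6 weeks. After 5 weeks of treatment and a 6 h fast, insulin was given intraperitoneally (2 IU kg⁻¹). Blood glucose was read with a glucose meter on 3 μl whole blood. Vehicle and treated groups had n = 6 each.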

Mus musculus [5] = test: Effect on body weight in 5-week old apoE-/- C57BL/6J mouse fed on western diet and administered with 15 mg/kg/day, po drug at 12 week in 12-18 week late intervention study; format: functional
Macrophage [6] = test: Increase in cholesterol efflux in mouse aP2-/-R macrophage cells (re-expression of aP2) at 25 uM relative to control; format: functional, cell-based
How it was run: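 Macrophages loaded 24 h in RPMI with 5% LPDS, 1 μCi ml⁻¹ ³H-cholesterol and 50 μg ml⁻¹ acLDL, ± 25 μM inhibitor. Equilibrated 24 h in 0.2% fatty-acid-free BSA ± inhibitor, then 4 h ± APOA1 20 μg ml⁻¹. Efflux = medium ³H as % of total, per mg protein; mouse lines normalized to untreated aP2+/+.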

Mus musculus [7] = test: Decrease in blood glucose level in fasted ob/ob mouse at 40 mg/kg/day, po after 6 weeks; format: functional, organism-based
How it was run: (§3)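 Male ob/ob mice given oral gavage daily for 6 weeks from 8 weeks old, n = 6 per group. Blood taken after 6 h fast before and after treatment; fed glucose taken at week 2. Glucose by meter on 3 μl whole blood, insulin by ultrasensitive ELISA, cholesterol, FFA and glycerol by colorimetric microplate assays.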

THP-1 [8] = test: Decrease in MCP1 production in human THP1 cells expressing aP2 after 24 hrs; format: functional, cell-based
How it was run: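 THP-1 monocytes differentiated with 100 nM PMA for 24 h. Incubated 24 h in RPMI with 5% lipoprotein-deficient serum with inhibitor 0–25 μM in DMSO. Supernatant MCP-1 measured by ELISA and normalized to cellular protein. At least triplicate.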

Mus musculus [9] = test: Increase in glucose metabolism in ob/ob mouse at 40 mg/kg/day, po after 4 weeks by glucose tolerance test; format: functional, organism-based
How it was run: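 Male ob/ob mice after 4 weeks of daily 40 mg kg⁻¹ oral gavage (started at 8 weeks), n = 6 per group. Glucose tolerance tested with 0.5 g kg⁻¹ intraperitoneal glucose after an overnight fast.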

[10] = Reduction of IL1-beta expressed in mouse aP2-/-R macrophage cells (re-expression of aP2) relative to control; format: functional, cell-based; how it was run: as §1
Macrophage [11] = test: Decrease in MCP1 production in mouse aP2+/+ macrophage cells after 24 hrs; format: functional, cell-based
How it was run: (§4)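 Immortalized mouse macrophage lines (aP2−/−R re-expressing aP2) kept 24 h in RPMI plus 5% LPDS with inhibitor 0–25 μM in DMSO. MCP-1 in supernatant measured by ELISA and expressed relative to inhibitor-free cells of each line. At least triplicate.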

Mus musculus [12] = test: Increase in whole body glucose disposal and glucose infusion rate in ob/ob mouse at 40 mg/kg/day, po after 4 weeks by hyperinsulinemic-euglycaemic clamp studies; format: functional, organism-based
How it was run: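 Clamps were run in ob/ob mice after 4 weeks of oral gavage at 40 mg kg⁻¹ d⁻¹ (vehicle n = 7, treated n = 9), with jugular catheters placed 4 days earlier. Insulin was infused at 12.5 mU kg⁻¹ min⁻¹, 25% glucose at variable rates held basal glycaemia, and ³H-glucose ran at 0.1 μCi min⁻¹. Clamp hepatic glucose production = whole-body uptake minus glucose infusion rate.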

[13] = Reduction of IL6 expression mouse aP2+/+ macrophage cells relative to control; format: functional, cell-based; how it was run: as §1
Mus musculus [14] = test: Increase in free fatty acid level in ob/ob mouse at 40 mg/kg/day, po after 6 weeks relative to control; format: functional; how it was run: as §3
Mus musculus [15] = test: Effect on free fatty acid level in 5-week old apoE-/- C57BL/6J mouse fed on western diet and 15 mg/kg/day, po drug simultaneously in 5-11 week early intervention study; format: functional; how it was run: as §2
Macrophage [16] = test: Reduction of IL1-beta expressed in mouse aP2+/+ macrophage cells relative to control; format: functional, cell-based; how it was run: as §1
Mus musculus [17] = test: Decrease in blood glucose level in fed ob/ob mouse at 40 mg/kg/day, po after 2 weeks; format: functional, organism-based; how it was run: as §3
Mus musculus [18] = test: Increase in insulin-stimulated IRbeta tyrosine 1162/1163 phosphorylation in ob/ob mouse adipose tissue at 40 mg/kg/day, po relative to control; format: functional, organism-based
How it was run: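 Male ob/ob mice were dosed by oral gavage at 40 mg kg⁻¹ d⁻¹ or with vehicle. After 6 h food withdrawal and tribromoethanol anaesthesia, insulin (2 IU kg⁻¹) or PBS went into the portal vein. Adipose tissue was taken 3 min later, lysed and immunoblotted for IRβ pTyr1162/1163, AKT pSer473 and total proteins. Signals were quantified by densitometry.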

Mus musculus [19] = test: Effect on cholesterol level in 5-week old apoE-/- C57BL/6J mouse fed on western diet and administered with 15 mg/kg/day, po drug at 12 week in 12-18 week late intervention study; format: functional; how it was run: as §2
Mus musculus [20] = test: Attenuation of JNK1 activity in ob/ob mouse adipose tissue at 40 mg/kg/day, po; format: functional
How it was run: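 Adipose lysate from male ob/ob mice (oral gavage 6 weeks from 8 weeks of age) immunoprecipitated with JNK1 antibody and protein A beads. Beads incubated with 10 μCi ³²P γATP, 10 μM ATP and 5 μg c-jun fusion protein at 30 °C for 20 min, then Laemmli stop.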

[21] = Decrease in MCP1 production in mouse aP2-/-R macrophage cells (re-expression of aP2) after 24 hrs; format: functional, cell-based; how it was run: as §4
Mus musculus [22] = test: Decrease in triglyceride level in ob/ob mouse at 40 mg/kg/day, po after 6 weeks relative to control; format: functional

## CCc1c(-c2ccccc2)c(-c2ccccc2)nn1-c1ccccc1-c1cccc(OCC(=O)O)c1
[1]
  Activity: Active
THP-1 [2]
  Activity: Active
Mus musculus [3]
  Activity: 8.59 µg/mL
Mus musculus [4]
  Activity: Active
Mus musculus [5]
  Activity: 37 g
Macrophage [6]
  Activity: Active
Mus musculus [7]
  Activity: Active
THP-1 [8]
  Activity: Dose-dependent effect
Mus musculus [9]
  Activity: Active
[10]
  Activity: Active
Macrophage [11]
  Activity: Active
Mus musculus [12]
  Activity: Active
[13]
  Activity: Active
Mus musculus [14]
  Activity: 0.9 mM
Mus musculus [15]
  Activity: 2 mM
Macrophage [16]
  Activity: Active
Mus musculus [17]
  Activity: Active
Mus musculus [18]
  Activity: Active
Mus musculus [19]
  Activity: 2277.2 mg/dL
Mus musculus [20]
  Activity: 40%
[21]
  Activity: Active
Mus musculus [22]
  Activity: 58 mg/dL

— ChEMBL document CHEMBL1142233, “Treatment of diabetes and atherosclerosis by inhibiting fatty-acid-binding protein aP2” (2007)
